Laboratory results as given in ChEMBL document CHEMBL1155806, “Inorganic polyhedral metallacarborane inhibitors of HIV protease: a new approach to overcoming antiviral resistance” (J Med Chem, 2008).

Experiments:
[1] = target: Protease (Human immunodeficiency virus 1, UniProt Q9YQ12); test: Inhibition of wild-type HIV1 BH10 protease expressed in Escherichia coli by spectrophotometric assay
Procedure, shortened: (§1)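 Recombinant PR refolded from inclusion bodies and purified. 8-10 pmol enzyme in 1 mL 0.1 M sodium acetate pH 4.7, 0.3 M NaCl, 4 mM EDTA. Ki obtained by fitting the Williams–Morrison competitive inhibition equation.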

[2] = target: Human immunodeficiency virus type 1 protease (Human immunodeficiency virus 1, UniProt Q72874, D30N/N88D); test: Inhibition of HIV1 recombinant protease D30N/N88D mutant expressed in Escherichia coli by spectrophotometric assay; procedure, shortened: as §1
[3] = target: Human immunodeficiency virus type 1 protease (Human immunodeficiency virus 1, UniProt Q72874, A71V/I84V/M46I/V82T); test: Inhibition of HIV1 recombinant protease M46I/A71V/V82T/I84V mutant expressed in Escherichia coli by spectrophotometric assay; procedure, shortened: as §1
[4] = target: Human immunodeficiency virus type 1 protease (Human immunodeficiency virus 1, UniProt Q72874, A71V/I84V/V82T); test: Inhibition of HIV1 recombinant protease A71V/V82T/I84V mutant expressed in Escherichia coli by spectrophotometric assay; procedure, shortened: as §1
[5] = target: Human immunodeficiency virus type 1 protease (Human immunodeficiency virus 1, UniProt Q72874, I47A/V32I); test: Inhibition of HIV1 recombinant protease V32I/I47A mutant expressed in Escherichia coli by spectrophotometric assay; procedure, shortened: as §1
[6] = target: Human immunodeficiency virus type 1 protease (Human immunodeficiency virus 1, UniProt Q72874, A71V/E35D/G73S/I15V/I62V/L10I/L63P/L90M/N37S/R41K); test: Inhibition of HIV1 recombinant protease L10I/I15V/E35D/N37S/R41K/I62V/L63P/A71V/G73S/L90M mutant expressed in Escherichia coli by spectrophotometric assay
[7] = target: Human immunodeficiency virus type 1 protease (Human immunodeficiency virus 1, UniProt Q72874, A71V/I54V/I84V/L10I/L24I/L33F/L63P/M46L/V82A); test: Inhibition of HIV1 recombinant protease L10I/L24I/L33F/M46L/I54V/L63P/A71V/V82A/I84V mutant expressed in Escherichia coli by spectrophotometric assay; procedure, shortened: as §1
[8] = target: Human immunodeficiency virus type 1 protease (Human immunodeficiency virus 1, UniProt Q72874, A71V/E35D/F53L/H69K/I54V/I84V/I93L/K20R/L10F/L19I/L33F/L63P/L89M/L90M/M36I/R41K/T74P); test: Inhibition of HIV1 recombinant protease L10F/L19I/K20R/L33F/E35D/M36I/R41K/F53L/I54V/L63P/H69K/A71V/T74P/I84V/L89M/L90M/I93L mutant expressed in Escherichia coli by spectrophotometric assay; procedure, shortened: as §1
[9] = Ratio of Ki for HIV1 recombinant protease D30N/N88D mutant to Ki for wild-type HIV1 BH10 protease; parameters: species or system Human immunodeficiency virus 1
[10] = Ratio of Ki for HIV1 recombinant protease M46I/A71V/V82T/I84V mutant to Ki for wild-type HIV1 BH10 protease; parameters: species or system Human immunodeficiency virus 1
[11] = Ratio of Ki for HIV1 recombinant protease A71V/V82T/I84V mutant to Ki for wild-type HIV1 BH10 protease; parameters: species or system Human immunodeficiency virus 1
[12] = Ratio of Ki for HIV1 recombinant protease V32I/I47A mutant to Ki for wild-type HIV1 BH10 protease; parameters: species or system Human immunodeficiency virus 1
[13] = Ratio of Ki for HIV1 recombinant protease L10I/I15V/E35D/N37S/R41K/I62V/L63P/A71V/G73S/L90M mutant to Ki for wild-type HIV1 BH10 protease; parameters: species or system Human immunodeficiency virus 1
[14] = Ratio of Ki for HIV1 recombinant protease L10I/L24I/L33F/M46L/[…]/L63P/A71V/V82A/I84V mutant to Ki for wild-type HIV1 BH10 protease expressed in Escherichia coli; parameters: species or system Human immunodeficiency virus 1
[15] = Ratio of Ki for HIV1 recombinant protease L10F/L19I/K20R/L33F/E35D/M36I/R41K/F53L/I54V/L63P/H69K/A71V/T74P/I84V/L89M/L90M/I93L mutant to Ki for wild-type HIV1 BH10 protease; parameters: species or system Human immunodeficiency virus 1

| SMILES | Ki [1] [nM] | Ki [2] [nM] | Ki [3] [nM] | Ki [4] [nM] | Ki [5] [nM] | Ki [6] [nM] | Ki [7] [nM] | Ki [8] [nM] | Ki ratio [9] | Ki ratio [10] | Ki ratio [11] | Ki ratio [12] | Ki ratio [13] | Ki ratio [14] | Ki ratio [15] |
| --- | --- | --- | --- | --- | --- | --- | --- | --- | --- | --- | --- | --- | --- | --- | --- |
| COC(=O)N[C@H](C(=O)N[C@@H](Cc1ccccc1)[C@@H](O)CN(Cc1ccc(-c2ccccn2)cc1)NC(=O)[C@@H](NC(=O)OC)C(C)(C)C)C(C)(C)C [ATAZANAVIR] | 0.024 | 0.055 | 0.76 | 0.23 | 0.17 | 0.076 | 1.2 | 0.054 | 2.3 | 32 | 9.4 | 7.1 | 3.2 | 50 | 2.3 |
| CC(C)CN(C[C@@H](O)[C@H](Cc1ccccc1)NC(=O)O[C@H]1CCOC1)S(=O)(=O)c1ccc(N)cc1 | […] |  |  |  |  |  | 4.1 |  |  |  |  |  |  |  |  |
| Cc1c(O)cccc1C(=O)N[C@@H](CSc1ccccc1)[C@H](O)CN1C[C@H]2CCCC[C@H]2C[C@H]1C(=O)NC(C)(C)C | 0.07 |  |  |  |  |  |  |  |  |  |  |  |  |  |  |
